{"source": "ChEMBL document CHEMBL4765441", "about": "“Design, synthesis and anti-cancer activity of pyrrole-imidazole polyamides through target-downregulation of c-kit gene expression” (Eur J Med Chem, 2020)", "key": {"[1]": {"system": "SGC-7901", "test": "Induction of morphological changes in human SGC7901 cells assessed as appearance of round shaped cells at 7.5 uM incubated for 36 hrs by microscopic analysis", "assay_type": "functional, cell-based", "how_it_was_run": "(§1)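 Cells seeded at 2 × 10^5 per well and grown 24 h. Medium then replaced with compound-containing medium. After 36 h co-culture, morphology inspected by light microscopy.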"}, "[2]": {"system": "SGC-7901", "test": "Down regulation of c-kit mRNA expression in human SGC-7901 cells at 7.5 uM incubated for 36 hrs by Western blot analysis", "assay_type": "functional, cell-based", "conditions": "in the assay text read “RT-PCR analysis” for “Western blot analysis”", "how_it_was_run": "(§2)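 Cells treated for 36 h. Total RNA quantified by Nanodrop and checked on 1.5% agarose with ethidium bromide. 400 ng RNA per one-step RT-PCR with c-kit-specific primers; reverse transcription 30 min at 50 °C, then 2 min at 94 °C. Normalized to β-actin; semi-quantitative.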"}, "[3]": {"system": "A549", "test": "Inhibition of cell migration in human A549 cells at 1.5 uM incubated for 48 hrs by inverted fluorescence microscope based scratch wound healing assay", "assay_type": "functional", "how_it_was_run": "(§3)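 20 × 10^4 cells per well grown to 80% confluence. Wound scratched with a pipette tip, washed twice with PBS and photographed under an inverted fluorescence microscope. Cells then held in serum-free medium with compound for 48 h. Migration measured as distance moved from the wound edge; mean ± SD, n = 3.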"}, "[4]": {"system": "SGC-7901", "test": "Induction of apoptosis in human SGC7901 cells assessed as viable cells at 7.5 uM incubated for 36 hrs by Annexin V-FITC/propidium iodide staining-based flow cytometric analysis (reference value: 93.2 %)", "assay_type": "functional", "conditions": "read-out: Activity"}, "[5]": {"system": "A549", "test": "Induction of apoptosis in human A549 cells assessed as viable cells at 15 uM incubated for 36 hrs by Annexin V-FITC/propidium iodide staining-based flow cytometric analysis (reference value: 97.9 %)", "assay_type": "functional", "conditions": "read-out: Activity"}, "[6]": {"system": "dsDNA", "test": "Binding affinity to 5'-AGGGGAGGCGAGGAGGGGCGTGGCCGG-3'/3'-TCCCCTCCGCTCCTCCCCGCACCGGCC-5' dsDNA (unknown origin) by circular dichroism spectroscopic analysis", "assay_type": "nucleic-acid assay", "conditions": "Homo sapiens", "how_it_was_run": "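Target duplex annealed at 95 °C, held 24 h in pH 7.0 buffer (10 mM sodium cacodylate, 100 mM NaCl, 0.5% DMSO), then degassed. Compound titrated in at compound:DNA ratios 0.0–3.0, room temperature, 15 min equilibration per addition. CD read 225–400 nm in a 5 mm quartz cell at 100 nm/min, 5.0 nm bandwidth. Average of three parallel runs.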"}, "[7]": {"system": "A549", "test": "Antiproliferative activity against human A549 cells assessed as reduction in cell viability incubated for 48 hrs by xCELLigence RTCA", "assay_type": "functional, cell-based", "conditions": "A549, 48 h"}, "[8]": {"system": "SGC-7901", "test": "Induction of apoptosis in human SGC7901 cells assessed as late apoptotic cells at 7.5 uM incubated for 36 hrs by Annexin V-FITC/propidium iodide staining-based flow cytometric analysis (reference value: 3.69 %)", "assay_type": "functional"}, "[9]": {"system": "GISTT1", "test": "Down regulation of c-kit gene expression at translational level in human GIST-T1 cells at 5 uM", "assay_type": "functional, cell-based"}, "[10]": {"system": "SGC-7901", "test": "Induction of apoptosis in human SGC7901 cells assessed as late apoptotic cells at 15 uM incubated for 36 hrs by Annexin V-FITC/propidium iodide staining-based flow cytometric analysis (reference value: 3.69 %)", "assay_type": "functional"}, "[11]": {"system": "dsDNA", "test": "Binding affinity to 5'-AGGGGAGGCGAGGAGGGGCGTGGCCGG-3'/3'-TCCCCTCCGCTCCTCCCCGCACCGGCC-5' dsDNA (unknown origin) at 1:2 DNA:compound ratio by SYBR GOLD staining based EMSA", "assay_type": "nucleic-acid assay", "conditions": "Homo sapiens", "how_it_was_run": "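Target 27-bp c-kit promoter duplex, annealed at 95 °C, then incubated overnight with or without compound in pH 7.4 buffer (10 mM Tris-HCl, 10 mM KCl, 0.1 mM EDTA). Mixtures run on 16% native polyacrylamide gel at 150 V for 3 h. Gels stained with SYBR Gold for 30 min and imaged on a gel documentation system.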"}, "[12]": {"test": "Drug localization in nucleus of human SGC-7901 cells incubated for 24 hrs by Hoechst-33342 staining based confocal laser scanning microscopic analysis", "assay_type": "ADME, subcellular", "conditions": "sgc-7901, 24 h", "how_it_was_run": "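SGC-7901 cells cultured 24 h, then given fluorescein-labeled polyamide (1.0, unit unclear) for 4 h. Medium replaced and culture continued 20 h. Live cells viewed at ×300, then fixed in 4% paraformaldehyde for 10 min. Nuclei stained with Hoechst 33342 for 5 min, PBS-washed, imaged by confocal laser scanning microscopy.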"}, "[13]": {"system": "A549", "test": "Down regulation of c-kit mRNA expression in human A549 cells at 7.5 uM incubated for 36 hrs by Western blot analysis", "assay_type": "functional, cell-based", "conditions": "in the assay text read “RT-PCR analysis” for “Western blot analysis”", "how_it_was_run": "as §2"}, "[14]": {"system": "A549", "test": "Induction of apoptosis in human A549 cells assessed as late apoptotic cells at 7.5 uM incubated for 36 hrs by Annexin V-FITC/propidium iodide staining-based flow cytometric analysis (reference value: 0.41 %)", "assay_type": "functional"}, "[15]": {"system": "SGC-7901", "test": "Induction of apoptosis in human SGC7901 cells assessed as necrotic cells at 7.5 uM incubated for 36 hrs by Annexin V-FITC/propidium iodide staining-based flow cytometric analysis (reference value: 0.34 %)", "assay_type": "functional"}, "[16]": {"system": "SGC-7901", "test": "Induction of apoptosis in human SGC7901 cells assessed as early apoptotic cells at 7.5 uM incubated for 36 hrs by Annexin V-FITC/propidium iodide staining-based flow cytometric analysis (reference value: 2.74 %)", "assay_type": "functional"}, "[17]": {"system": "SGC-7901", "test": "Inhibition of cell migration in human SGC7901 cells at 1.5 uM incubated for 48 hrs by inverted fluorescence microscope based scratch wound healing assay", "assay_type": "functional", "how_it_was_run": "as §3"}, "[18]": {"system": "A549", "test": "Induction of apoptosis in human A549 cells assessed as early apoptotic cells at 7.5 uM incubated for 36 hrs by Annexin V-FITC/propidium iodide staining-based flow cytometric analysis (reference value: 1.41 %)", "assay_type": "functional"}, "[19]": {"system": "SGC-7901", "test": "Induction of morphological changes in human SGC7901 cells assessed as cell detachment at 7.5 uM incubated for 36 hrs by microscopic analysis", "assay_type": "functional, cell-based", "how_it_was_run": "as §1"}, "[20]": {"system": "GISTT1", "test": "Antiproliferative activity against human GIST-T1 cells", "assay_type": "functional, cell-based"}, "[21]": {"system": "MKN-45", "test": "Antiproliferative activity against human MKN-45 cells assessed as reduction in cell viability incubated for 48 hrs by xCELLigence RTCA", "assay_type": "functional, cell-based", "conditions": "MKN-45, 48 h"}, "[22]": {"system": "GISTT1", "test": "Down regulation of c-kit gene expression at transcriptional level in human GIST-T1 cells", "assay_type": "functional, cell-based"}, "[23]": {"system": "A549", "test": "Induction of apoptosis in human A549 cells assessed as late apoptotic cells at 15 uM incubated for 36 hrs by Annexin V-FITC/propidium iodide staining-based flow cytometric analysis (reference value: 0.41 %)", "assay_type": "functional"}, "[24]": {"system": "SGC-7901", "test": "Induction of apoptosis in human SGC7901 cells assessed as viable cells at 15 uM incubated for 36 hrs by Annexin V-FITC/propidium iodide staining-based flow cytometric analysis (reference value: 93.2 %)", "assay_type": "functional", "conditions": "read-out: Activity"}, "[25]": {"system": "Bel-7402", "test": "Antiproliferative activity against human Bel-7402 cells assessed as reduction in cell viability incubated for 48 hrs by xCELLigence RTCA", "assay_type": "functional, cell-based", "conditions": "Bel-7402, 48 h"}, "[26]": {"system": "SGC-7901", "test": "Induction of apoptosis in human SGC7901 cells assessed as necrotic cells at 15 uM incubated for 36 hrs by Annexin V-FITC/propidium iodide staining-based flow cytometric analysis (reference value: 0.34 %)", "assay_type": "functional"}, "[27]": {"system": "A549", "test": "Induction of apoptosis in human A549 cells assessed as viable cells at 7.5 uM incubated for 36 hrs by Annexin V-FITC/propidium iodide staining-based flow cytometric analysis (reference value: 97.9 %)", "assay_type": "functional", "conditions": "read-out: Activity"}}, "note": "pIC50: −log10 of the molar value. Activity calls are given as the source filed them. The calls are words filed in the database; no cut-off is given here.", "data": [{"smiles": "CC(=O)Nc1cn(C)c(C(=O)Nc2cn(C)c(C(=O)Nc3cc(C(=O)Nc4cn(C)c(C(=O)NCCC(=O)Nc5cn(C)c(C(=O)Nc6cn(C)c(C(=O)NCC[C@@H](N)C(=O)Nc7cc(C(=O)Nc8cc(C(=O)NC[C@@H](O)CC(=O)Nc9cc(C(=O)Nc%10cn(C)c(C(=O)Nc%11cc(C(=O)Nc%12cc(C(=O)NCCC(=O)NCCCN(C)C)n(C)c%12)n(C)c%11)n%10)n(C)c9)n(C)c8)n(C)c7)n6)n5)n4)n(C)c3)n2)n1.Cl.Cl", "values": [{"measurement": "Activity", "setting": "[1]", "value": "Active"}, {"measurement": "Activity", "setting": "[2]", "value": "Active"}, {"measurement": "inhibition at 1.5 µM", "setting": "[3]", "value": 83.8, "unit": "%"}, {"measurement": "viability at 7.5 µM", "setting": "[4]", "value": 56.4, "unit": "%"}, {"measurement": "viability at 15 µM", "setting": "[5]", "value": 51.4, "unit": "%"}, {"measurement": "Activity", "setting": "[6]", "value": "Active"}, {"measurement": "pIC50", "setting": "[7]", "value": 5.22}, {"measurement": "Activity", "setting": "[8]", "value": 10.2, "unit": "%"}, {"measurement": "Activity", "setting": "[9]", "value": "Active"}, {"measurement": "Activity", "setting": "[10]", "value": 12.8, "unit": "%"}, {"measurement": "Activity", "setting": "[11]", "value": "Active"}, {"measurement": "Drug uptake", "setting": "[12]", "value": "Active"}, {"measurement": "Activity", "setting": "[13]", "value": "Active"}, {"measurement": "Activity", "setting": "[14]", "value": 14.1, "unit": "%"}, {"measurement": "Activity", "setting": "[15]", "value": 0.92, "unit": "%"}, {"measurement": "Activity", "setting": "[16]", "value": 32.4, "unit": "%"}, {"measurement": "inhibition at 1.5 µM", "setting": "[17]", "value": 85.7, "unit": "%"}, {"measurement": "Activity", "setting": "[18]", "value": 22.7, "unit": "%"}, {"measurement": "Activity", "setting": "[19]", "value": "Active"}, {"measurement": "Activity", "setting": "[20]", "value": "Active"}, {"measurement": "pIC50", "setting": "[21]", "value": 5.13}, {"measurement": "Activity", "setting": "[22]", "value": "Active"}, {"measurement": "Activity", "setting": "[23]", "value": 19.6, "unit": "%"}, {"measurement": "viability at 15 µM", "setting": "[24]", "value": 43.6, "unit": "%"}, {"measurement": "pIC50", "setting": "[25]", "value": 4.95}, {"measurement": "Activity", "setting": "[26]", "value": 1.83, "unit": "%"}, {"measurement": "viability at 7.5 µM", "setting": "[27]", "value": 60.5, "unit": "%"}]}]}
